# Screening data deposited in PubChem by several laboratories.
# TNAP act hi DEA – TNAP activators at high phosphate acceptor level, primary screen, biochemical, luminescence, uHTS. 200,000 tested, under 10 active. AID 1136, 2008. Alkaline phosphatase, tissue-nonspecific isozyme (Homo sapiens), P05186. activation factor at 20 µM. purified TNAP, CDP-star luminescence, 1 M DEA, 30 min; stronger effect = higher value; 0 = EDTA background, 1 = DMSO-only activity;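 active means activation factor at least 2 at 20 µM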
# Target sequence (P05186 whole entry, looked up): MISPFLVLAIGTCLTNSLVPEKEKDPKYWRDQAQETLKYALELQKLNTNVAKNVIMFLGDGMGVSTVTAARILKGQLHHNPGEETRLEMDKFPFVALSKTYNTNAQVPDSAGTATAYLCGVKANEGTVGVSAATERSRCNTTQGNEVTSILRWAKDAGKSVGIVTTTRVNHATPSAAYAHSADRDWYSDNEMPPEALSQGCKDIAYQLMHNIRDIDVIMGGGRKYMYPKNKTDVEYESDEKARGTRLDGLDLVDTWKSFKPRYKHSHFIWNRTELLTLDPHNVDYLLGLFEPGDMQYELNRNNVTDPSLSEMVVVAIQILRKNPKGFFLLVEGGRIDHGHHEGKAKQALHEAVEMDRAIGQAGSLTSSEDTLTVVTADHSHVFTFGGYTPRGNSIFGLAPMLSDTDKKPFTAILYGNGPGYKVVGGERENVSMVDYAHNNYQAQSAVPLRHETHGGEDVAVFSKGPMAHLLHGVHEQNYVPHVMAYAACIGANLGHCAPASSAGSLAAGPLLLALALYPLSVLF
#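 system = human TNAP | amount = enzyme diluted 1/800 final | reagent = 100 µM CDP-star substrate | signal = luminescent substrate turnover signal | dosing = one dose, 20 µM | benchmarks = EDTA negative control, DMSO positive control | measure = activation factor | timing = 30 min reaction, room temperature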
# TNAP inh noacc – human TNAP enzyme inhibitors, primary screen, biochemical, luminescent, no phosphate acceptor, uHTS; purified TNAP, CDP-star luminescence, 30 min; actives 0.26% (n = 200,000); inhibition, % at 20 µM; Alkaline phosphatase, tissue-nonspecific isozyme (Homo sapiens), P05186;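 active means tissue-nonspecific alkaline phosphatase inhibition above about 50% at 20 µM in the single-dose screen, limit read from the data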;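 further: 0% = DMSO negative control and 100% = EDTA positive control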
# HCT116 PTEN-null – growth suppression of PTEN-null HCT116, primary screen, cell-based, CellTiter-Glo; viability, % at 10 µM; HCT116 PTEN-null viability, 60 h; stronger effect = lower value; actives 1.2% (n = 140,000);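 active means viability at or below a set limit, 4 SD under the median of all tested compounds, cut at about 3.7% in these data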;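 further: PTEN knockout HCT116 line with beta catenin targeted HCT116 as companion control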
# Lmaj promast – Leishmania major promastigote growth inhibition, primary screen. Leishmania major promastigotes, resazurin fluorescence viability. inhibition, % at 10 µM. actives 9% (n = 200,000); in the data active means inhibition above about 50%;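 further: promastigotes grown with compound for 44 hours at 28 °C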
# bCat KO growth – primary screen for growth suppressors in beta-catenin knockout HCT116 cells (colon tumor, human). viability, % at 10 µM. HCT116 beta-catenin knockout viability, CellTiter-Glo, 60 h; stronger effect = lower value. actives 1.5% (n = 140,000). AID 818, 2007;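 active means viability at or under a set limit, the compound median less 4 SD, cut at about 6% in these data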;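 further: 0% = Hyamine 1622 control at 20 µM and 100% = untreated cell control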
# TNAP inh hi DEA – human TNAP enzyme inhibitors, primary screen, biochemical, luminescent, high phosphate acceptor level, uHTS; purified TNAP, CDP-star luminescence, 1 M DEA; Alkaline phosphatase, tissue-nonspecific isozyme (Homo sapiens), P05186; actives 0.03% (n = 200,000); inhibition, % at 20 µM;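 active means over 50% inhibition of tissue-nonspecific alkaline phosphatase at 20 µM in the single-dose screen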;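 further: plate controls were DMSO wells for no effect and EDTA-quenched wells as full inhibition for full effect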
# * hit, by the source's call; . = not tested or not shown. In the library only some 9.6% were active in any assay of this set; here they are far more common.
SMILES,TNAP act hi DEA,TNAP inh noacc,HCT116 PTEN-null,Lmaj promast,bCat KO growth,TNAP inh hi DEA
CCOc1ccc(-n2c(-c3ccccc3)c[n+]3c2CCC3)cc1,1,-6,.,94*,.,-4
CCCCOc1ccc(C2C(C(=O)c3ccc(C)o3)=C(O)C(=O)N2CC2CCCO2)cc1 (stereo unspecified),1,-3,94,53*,91,-3
COc1ccccc1C(=O)NNC(=O)c1ccc(NC(=O)C(C)C)cc1,1.1,-28,.,-5,.,-7
COc1cccc(CN2CCN(C(=S)NCc3ccc(Cl)cc3)CC2)c1,1.1,-9,.,89*,.,-5
CC1CN(C(=O)c2ccccc2)c2ccccc2NC1=O (stereo unspecified),1.1,-12,103,0,94,-7
COc1cccc(N2CCN(C(=O)CCCCCNc3nc(=S)[nH]c4ccccc34)CC2)c1,1,-9,.,74*,.,-3
Cc1onc(-c2ccccc2)c1C(=O)N/N=C/C(Br)=C/c1ccccc1,1,0,2.9*,12,3.6*,-2
CCO[C@H]1OC(C(=O)Nc2ccccc2)=C[C@@H](c2csc3ccccc23)[C@@H]1CCCO,1,-1,.,58*,.,-2
O=S(=O)(Nc1nc2ccccc2nc1N1CCc2ccccc2C1)c1ccc(Cl)cc1,1,12,67,57*,73,2
COc1ccc(/C=N/n2c(N)nc(-c3ccccc3)c2-c2ccccc2)cc1,1.1,15,39,57*,37,-5
O=C(COC(=O)c1ccccc1C(=O)c1ccc(Cl)cc1)NCC1CCCO1 (stereo unspecified),1,-9,.,5,.,-4
O=c1c2c3c(sc2n(CCN2CCCCC2)c(=O)n1Cc1ccco1)CCCCC3,1,-2,61,99*,71,-4
O=C(Nc1ccccc1)N1CCc2scc[n+]2-c2ccccc21,1,70*,82,-1,88,0
COc1ccc2nc(C)cc(SCC(=O)N/N=C/c3c(OC)ccc4ccccc34)c2c1,1,-9,9,71*,13,-3
OCCC1CN(Cc2nc(-c3ccccc3)cs2)CCN1CCc1ccccc1 (stereo unspecified),1.1,-10,.,87*,.,-9
Cc1ccc(Nc2ncc3c(n2)CC(C)(C)CC3=O)cc1,1,-6,.,1,.,-4
Cc1ccc(NC(=O)CSCC(=O)NCCc2ccccn2)c(C)c1,1,-12,.,-9,.,0
FC(F)(F)c1ccc(CN2CCCCCC2)cc1,1.1,-5,101,-4,91,-5
O=C(COc1ccc(-c2ccccc2)cc1)N1CCCC1,1,-3,.,-6,.,1
OCCNc1ncnc2c1c(-c1ccccc1)c(-c1ccccc1)n2Cc1ccco1,0.9,-7,75,4,84,6
CCCc1nc2oc3c(N4CCNCC4)ncnc3c2c2c1CCCC2,1,-1,.,.,.,1
Cc1cc2c(c(SCC#N)n1)C(=O)OC2,1,-4,.,-6,.,-4
Cc1ccc(-n2c(SCC(=O)N3CCCC3)nc3c(c2=O)SCC3)cc1,1.1,-13,94,-5,102,-6
O=c1oc2ccccc2c2c1ncn2CCN1CCOCC1,1.1,-4,100,2,99,-7
Oc1ccc(N=Nc2ccc3c(c2)OCCO3)c2cccnc12,0.6,16,.,100*,.,37
SMILES,TNAP act hi DEA,TNAP inh noacc,HCT116 PTEN-null,Lmaj promast,bCat KO growth,TNAP inh hi DEA
COc1ccc(C)cc1N(C(=O)c1ccccc1F)c1nc2ccccc2s1,1,-17,69,12,86,-2
C=C(C)C1CC=C(C)/C(=N/NC(=O)c2ccc(NC(=O)CC)cc2)C1 (stereo unspecified),1,-3,99,99*,99,1
COc1ccc(CCNC(=O)CC(NC(=O)c2ccccc2Cl)c2ccccc2)cc1 (stereo unspecified),1.2,-66,90,75*,75,-15
CC1Cc2ccccc2N1C(=O)CNCCCN(C)C (stereo unspecified),0.9,-5,99,-1,87,10
COc1ccc(Nc2nc(C)c3ccccc3n2)cc1,1,-3,80,34,80,1
COc1ccc(C(=O)NCC2CCCO2)cc1 (stereo unspecified),1,6,107,7,84,-4
Nc1ccc(C23CC4CC(CC(CO)(C4)C2)C3)cc1,1,-6,86,-4,93,-4
COc1ccc(C(CC(=O)c2ccc(C)cc2)C(C#N)C#N)cc1OC (stereo unspecified),1,-1,6,90*,10,0
C=CCn1c(-c2ccccc2)nc2nc3ccccc3nc21,1,-4,94,4,87,-2
COc1ccc(/C(C)=N/OC/C(O)=C(\C#N)c2nc3ccccc3[nH]2)cc1,1,-4,76,-7,74,-2
CCN1CCN(C2=C(Cl)C(=O)N(Cc3ccccc3)C2=O)CC1,1,-11,88,92*,77,-4
CCc1ccc(CN(C)C(=O)CC2C(=O)NCCN2Cc2ccoc2)cc1 (stereo unspecified),1,-5,.,-1,.,0
O=c1c(-c2ccccc2)n[nH]c2ccccc12,1.1,-8,89,-7,92,-6
O=C(CNC(=O)c1ccc(S(=O)(=O)N2CCCC2)cc1)N/N=C/c1ccc(Cl)cc1,1,-5,76,91*,81,-2
Cc1cccc(Nc2nc(N)c([N+](=O)[O-])c(NCc3ccco3)n2)c1,1.1,-1,37,28,46,-8
O=C(NCCN1CCN(Cc2ccccc2Cl)CC1)Nc1ccccc1,1.1,-12,86,82*,81,-6
COC(=O)c1sccc1NC(=O)COc1ccc(F)cc1Cl,1.1,-11,.,-4,.,-7
CC1CCCCC1NC(=O)COC(=O)CNC(=O)c1cccc(F)c1 (stereo unspecified),1,-16,.,-2,.,-4
CCC(NC(=O)CCl)c1ccc(C)cc1 (stereo unspecified),1,-14,.,-4,.,-3
Clc1ccc(-c2ccc(SCc3ccccn3)nn2)cc1,1,0,99,-2,104,-3
COc1cc(NC(=O)C2CCCO2)c(OC)cc1NC(=O)c1ccccc1 (stereo unspecified),1,-6,91,83*,88,3
CO/N=C/c1c(-c2ccc(Cl)cc2)nc2cc(C)ccn12,1.1,-16,.,61*,.,-5
